Test results reported in ChEMBL document CHEMBL1158621, “Tricyclic sulfones as orally active gamma-secretase inhibitors: synthesis and structure-activity relationship studies” (Bioorg Med Chem Lett, 2010).
Activity calls are given as the source filed them. The calls are words filed in the database; no cut-off is given here.

How the values were obtained:
[1] = Inhibition of gamma-secretase-mediated cleavage of human APP Swedish and London mutation expressed in HEK293 cell membrane; type: cell-based
[2] = Inhibition of gamma-secretase-mediated cleavage of human APP Swedish and London mutation expressed in HEK293 cells assessed as reduction in amyloid beta42 production after 4 hrs by ECL technology; type: cell-based
[3] = Inhibition of gamma-secretase-mediated cleavage of human APP Swedish and London mutation expressed in HEK293 cells assessed as reduction in amyloid beta40 production after 4 hrs by ECL technology; type: cell-based
Method in brief: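 HEK293 cells expressing human APP with Swedish and London mutations were given fresh medium and incubated with inhibitor for 4 h. Ab40 was measured in 10 microliters of conditioned medium by ECL. Values are means of n = 2.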

[4] = test system: Mus musculus; assay: Reduction of amyloid beta40 level in non-transgenic mouse plasma at 10 mg/kg, po after 3 hrs; type: functional
[5] = test system: Mus musculus; assay: Reduction of amyloid beta40 level in non-transgenic mouse brain at 10 mg/kg, po after 3 hrs; type: functional
[6] = AUC in rat at 10 mg/kg, po after 6 hrs; type: ADME, organism-based; design: time < 6 hr, dose 10 mg/kg, route oral; settings: plasma
Method in brief: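 Rats were dosed orally at 10 mpk in 20% HPBCD. AUC was measured over 6 h by the cassette-accelerated rapid rat screen (CARRS).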

[7] = Drug level in rat brain at 10 mg/kg, po after 6 hrs; type: ADME, organism-based; design: dose 10 mg/kg, route oral; settings: read-out: Drug uptake
[8] = molecular target: Voltage-gated inwardly rectifying potassium channel KCNH2 (Homo sapiens, UniProt Q12809); assay: Inhibition of human ERG at 30 uM
[9] = Ratio of drug level in brain to plasma in rat at 10 mg/kg, po; type: ADME, organism-based; design: dose 10 mg/kg, route oral
[10] = species on record: Homo sapiens; assay: Protein binding in human plasma; settings: read-out: PPB (converted)
[11] = Permeability across human Caco-2 cells; type: ADME, cell-based; settings: read-out: permeability
[12] = Binding affinity to p-glycoprotein
[13] = molecular target: Cytochrome P450 3A4 (Homo sapiens, UniProt P08684); assay: Inhibition of CYP3A4 preincubated for 30 mins; type: ADME
Method in brief: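 CYP3A4 inhibition was determined after the compound was pre-incubated for 30 min.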

Chain of Cytochrome P450 3A4 (P08684 whole entry): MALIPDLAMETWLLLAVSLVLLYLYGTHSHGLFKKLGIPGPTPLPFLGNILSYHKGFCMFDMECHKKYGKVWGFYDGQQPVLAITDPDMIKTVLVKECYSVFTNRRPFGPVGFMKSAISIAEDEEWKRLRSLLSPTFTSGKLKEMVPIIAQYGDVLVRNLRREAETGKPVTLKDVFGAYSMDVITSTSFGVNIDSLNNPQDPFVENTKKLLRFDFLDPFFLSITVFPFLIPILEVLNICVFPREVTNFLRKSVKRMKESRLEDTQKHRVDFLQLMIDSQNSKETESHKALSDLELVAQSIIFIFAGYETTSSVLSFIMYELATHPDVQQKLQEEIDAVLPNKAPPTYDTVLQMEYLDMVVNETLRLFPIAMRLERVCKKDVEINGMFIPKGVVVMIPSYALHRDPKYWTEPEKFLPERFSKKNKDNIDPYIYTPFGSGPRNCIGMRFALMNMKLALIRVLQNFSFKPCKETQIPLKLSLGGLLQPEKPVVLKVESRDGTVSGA
Chain of Voltage-gated inwardly rectifying potassium channel KCNH2 (Q12809 whole entry): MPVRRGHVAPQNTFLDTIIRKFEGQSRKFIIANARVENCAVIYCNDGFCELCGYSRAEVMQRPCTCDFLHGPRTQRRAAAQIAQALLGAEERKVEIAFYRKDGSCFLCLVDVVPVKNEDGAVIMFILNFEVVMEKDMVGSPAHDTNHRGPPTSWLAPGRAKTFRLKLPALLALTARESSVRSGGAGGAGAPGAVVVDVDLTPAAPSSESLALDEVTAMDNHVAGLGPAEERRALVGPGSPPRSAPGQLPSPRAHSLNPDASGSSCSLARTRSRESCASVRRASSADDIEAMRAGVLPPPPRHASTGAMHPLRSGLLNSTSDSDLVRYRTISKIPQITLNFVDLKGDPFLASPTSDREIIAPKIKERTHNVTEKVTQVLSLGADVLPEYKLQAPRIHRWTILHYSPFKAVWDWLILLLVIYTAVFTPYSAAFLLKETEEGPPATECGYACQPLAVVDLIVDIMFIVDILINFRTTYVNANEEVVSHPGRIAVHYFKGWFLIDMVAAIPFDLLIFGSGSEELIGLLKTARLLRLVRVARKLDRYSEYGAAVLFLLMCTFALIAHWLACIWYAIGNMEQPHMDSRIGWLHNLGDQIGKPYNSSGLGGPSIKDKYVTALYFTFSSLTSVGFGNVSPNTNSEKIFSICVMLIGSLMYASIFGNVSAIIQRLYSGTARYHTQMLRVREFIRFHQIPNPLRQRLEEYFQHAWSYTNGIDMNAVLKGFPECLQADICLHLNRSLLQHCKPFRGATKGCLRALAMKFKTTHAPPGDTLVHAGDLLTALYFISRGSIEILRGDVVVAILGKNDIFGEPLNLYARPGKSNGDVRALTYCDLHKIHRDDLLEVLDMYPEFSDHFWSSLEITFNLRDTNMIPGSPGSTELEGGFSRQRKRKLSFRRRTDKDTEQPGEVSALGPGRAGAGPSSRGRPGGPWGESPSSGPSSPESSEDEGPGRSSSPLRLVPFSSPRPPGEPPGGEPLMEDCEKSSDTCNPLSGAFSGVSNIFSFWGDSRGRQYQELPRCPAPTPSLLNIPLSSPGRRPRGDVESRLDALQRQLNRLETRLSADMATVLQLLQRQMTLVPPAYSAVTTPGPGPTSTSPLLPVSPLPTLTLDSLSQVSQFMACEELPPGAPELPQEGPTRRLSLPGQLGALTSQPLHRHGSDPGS

| SMILES | IC50 [1] [nM] | IC50 [2] [nM] | IC50 [3] [nM] | other results |
| --- | --- | --- | --- | --- |
| O=S(=O)(N(C[C@@H]1CCC[C@@]2(S(=O)(=O)c3ccc(Cl)cc3)c3c(F)ccc(F)c3OC[C@@H]12)C1CC1)C(F)(F)F | 15 | 9 | 21 | – |
| O=S(=O)(NC[C@@H]1CCC[C@@]2(S(=O)(=O)c3ccc(Cl)cc3)c3c(F)ccc(F)c3OC[C@@H]12)N1CCCC1 | 3.3 | 3 | 5 | – |
| O=S1(=O)NCCN1C[C@@H]1CCC[C@@]2(S(=O)(=O)c3ccc(C(F)(F)F)cc3)c3c(F)ccc(F)c3OC[C@@H]12 | 37.7 | – | – | – |
| O=S(=O)(NC[C@@H]1CCC[C@@]2(S(=O)(=O)c3ccc(Cl)cc3)c3c(F)ccc(F)c3OC[C@@H]12)c1cccs1 | 16.7 | 18 | 45 | – |
| CCN(CC)S(=O)(=O)NC[C@@H]1CCC[C@@]2(S(=O)(=O)c3ccc(Cl)cc3)c3c(F)ccc(F)c3OC[C@@H]12 | 9 | 3 | 6 | – |
| NS(=O)(=O)NC[C@@H]1CCC[C@@]2(S(=O)(=O)c3ccc(Cl)cc3)c3c(F)ccc(F)c3OC[C@@H]12 | 2 | 1 | 1 | – |
| CCCS(=O)(=O)NC[C@@H]1CCC[C@@]2(S(=O)(=O)c3ccc(Cl)cc3)c3c(F)ccc(F)c3OC[C@@H]12 | 5.5 | 6 | 12 | – |
| CCN(C[C@@H]1CCC[C@@]2(S(=O)(=O)c3ccc(C(F)(F)F)cc3)c3c(F)ccc(F)c3OC[C@@H]12)S(C)(=O)=O | 34 | 7.4 | 18.5 | – |
| CN1CCN(C[C@@H]2CCC[C@@]3(S(=O)(=O)c4ccc(C(F)(F)F)cc4)c4c(F)ccc(F)c4OC[C@@H]23)S1(=O)=O | 68 | 13 | 23 | – |
| CCN(C[C@@H]1CCC[C@@]2(S(=O)(=O)c3ccc(C(F)(F)F)cc3)c3c(F)ccc(F)c3OC[C@@H]12)S(=O)(=O)C(F)(F)F | 97 | 21 | 42 | – |
| O=S(=O)(NC[C@@H]1CCC[C@@]2(S(=O)(=O)c3ccc(Cl)cc3)c3c(F)ccc(F)c3OC[C@@H]12)C(F)(F)F | 12 | 9 | 18 | inhibition in vivo at 10 mg/kg [4]: 86%; inhibition in vivo at 10 mg/kg [5]: 48% |
| CCN(C[C@@H]1CCC[C@@]2(S(=O)(=O)c3ccc(Cl)cc3)c3c(F)ccc(F)c3OC[C@@H]12)S(C)(=O)=O | 5.5 | 5 | 12 | – |
| CN(C)S(=O)(=O)NC[C@@H]1CCC[C@@]2(S(=O)(=O)c3ccc(C(F)(F)F)cc3)c3c(F)ccc(F)c3OC[C@@H]12 | 6.8 | 5.4 | 12.7 | – |
| CCS(=O)(=O)NC[C@@H]1CCC[C@@]2(S(=O)(=O)c3ccc(C(F)(F)F)cc3)c3c(F)ccc(F)c3OC[C@@H]12 | 20 | 1.6 | 5.5 | – |
| CCS(=O)(=O)N(C[C@@H]1CCC[C@@]2(S(=O)(=O)c3ccc(C(F)(F)F)cc3)c3c(F)ccc(F)c3OC[C@@H]12)C1CC1 | 28 | 14.2 | 29.5 | – |
| NS(=O)(=O)NC[C@@H]1CCC[C@@]2(S(=O)(=O)c3ccc(C(F)(F)F)cc3)c3c(F)ccc(F)c3OC[C@@H]12 | 18.7 | 4 | 6 | – |
| CC(C)S(=O)(=O)NC[C@@H]1CCC[C@@]2(S(=O)(=O)c3ccc(Cl)cc3)c3c(F)ccc(F)c3OC[C@@H]12 | 5.2 | 5 | 12 | – |
| O=S(=O)(NC[C@@H]1CCC[C@@]2(S(=O)(=O)c3ccc(Cl)cc3)c3c(F)ccc(F)c3OC[C@@H]12)c1ccccc1 | 61 | 46 | 128 | – |
| CS(=O)(=O)NC[C@@H]1CCC[C@@]2(S(=O)(=O)c3ccc(C(F)(F)F)cc3)c3c(F)ccc(F)c3OC[C@@H]12 | 13 | 3.6 | 12 | AUC at 6 h [6]: 2010 ng·h/mL; concentration at 6 h [7]: 80 ng/g; inhibition (INH) [8]: Not Active; Kp [9]: 0.73; fraction unbound [10]: 0.019; Papp [11]: 42.1 ×10⁻⁶ cm/s; Activity [12]: inactive; IC50 [13]: > 30000 nM |
| O=S(=O)(NC[C@@H]1CCC[C@@]2(S(=O)(=O)c3ccc(Cl)cc3)c3c(F)ccc(F)c3OC[C@@H]12)C1CC1 | 3.1 | 4 | 4 | – |
| O=S(=O)(NC[C@@H]1CCC[C@@]2(S(=O)(=O)c3ccc(Cl)cc3)c3c(F)ccc(F)c3OC[C@@H]12)N1CCCCC1 | 6 | 11 | 19 | – |

| SMILES | IC50 [1] [nM] | IC50 [2] [nM] | IC50 [3] [nM] | other results |
| --- | --- | --- | --- | --- |
| CN(C)S(=O)(=O)NC[C@@H]1CCC[C@@]2(S(=O)(=O)c3ccc(Cl)cc3)c3c(F)ccc(F)c3OC[C@@H]12 | 2.7 | 1 | 2 | – |
| CS(=O)(=O)NC[C@@H]1CCC[C@@]2(S(=O)(=O)c3ccc(Cl)cc3)c3c(F)ccc(F)c3OC[C@@H]12 | 2.5 | 2 | 2 | – |
| O=S(=O)(CC(F)(F)F)NC[C@@H]1CCC[C@@]2(S(=O)(=O)c3ccc(Cl)cc3)c3c(F)ccc(F)c3OC[C@@H]12 | 7.8 | 4 | 16 | – |
| CS(=O)(=O)N(C[C@@H]1CCC[C@@]2(S(=O)(=O)c3ccc(C(F)(F)F)cc3)c3c(F)ccc(F)c3OC[C@@H]12)C1CC1 | 5.8 | 6 | 9 | – |
| CCN(C[C@@H]1CCC[C@@]2(S(=O)(=O)c3ccc(Cl)cc3)c3c(F)ccc(F)c3OC[C@@H]12)S(=O)(=O)CC | 16 | 7 | 15 | – |
| O=S1(=O)CCCN1C[C@@H]1CCC[C@@]2(S(=O)(=O)c3ccc(C(F)(F)F)cc3)c3c(F)ccc(F)c3OC[C@@H]12 | 90 | 25 | 72 | – |
| CCN(C[C@@H]1CCC[C@@]2(S(=O)(=O)c3ccc(Cl)cc3)c3c(F)ccc(F)c3OC[C@@H]12)S(=O)(=O)C1CC1 | 20.5 | 9 | 25 | – |
| O=S(=O)(NC[C@@H]1CCC[C@@]2(S(=O)(=O)c3ccc(Cl)cc3)c3c(F)ccc(F)c3OC[C@@H]12)N1CCOCC1 | 3.4 | 3 | 6 | – |
| O=S(=O)(NC[C@@H]1CCC[C@@]2(S(=O)(=O)c3ccc(C(F)(F)F)cc3)c3c(F)ccc(F)c3OC[C@@H]12)C(F)(F)F | 41.7 | 18.7 | 40.6 | inhibition in vivo at 10 mg/kg [4]: 101%; AUC at 6 h [6]: 702 ng·h/mL; concentration at 6 h [7]: 91 ng/g; inhibition (INH) [8]: Not Active; Kp [9]: 1.01; fraction unbound [10]: 0.001; Papp [11]: 23 ×10⁻⁶ cm/s; Activity [12]: inactive; IC50 [13]: > 30000 nM; inhibition in vivo at 10 mg/kg [5]: 71% |
| O=S(=O)(CC(F)(F)F)NC[C@@H]1CCC[C@@]2(S(=O)(=O)c3ccc(C(F)(F)F)cc3)c3c(F)ccc(F)c3OC[C@@H]12 | 25 | 8 | 22.7 | – |
| CCN(C[C@@H]1CCC[C@@]2(S(=O)(=O)c3ccc(C(F)(F)F)cc3)c3c(F)ccc(F)c3OC[C@@H]12)S(=O)(=O)C1CC1 | 83 | 21 | 46.7 | – |
| O=S(=O)(N(C[C@@H]1CCC[C@@]2(S(=O)(=O)c3ccc(C(F)(F)F)cc3)c3c(F)ccc(F)c3OC[C@@H]12)C1CC1)C(F)(F)F | 35.3 | 14.2 | 15.3 | – |
| O=S1(=O)CCCCN1C[C@@H]1CCC[C@@]2(S(=O)(=O)c3ccc(C(F)(F)F)cc3)c3c(F)ccc(F)c3OC[C@@H]12 | 122 | – | – | – |
| CCOC(=O)CCS(=O)(=O)NC[C@@H]1CCC[C@@]2(S(=O)(=O)c3ccc(Cl)cc3)c3c(F)ccc(F)c3OC[C@@H]12 | 2 | 3 | 4 | – |
| CS(=O)(=O)N(C[C@@H]1CCC[C@@]2(S(=O)(=O)c3ccc(Cl)cc3)c3c(F)ccc(F)c3OC[C@@H]12)C1CC1 | 3.3 | 4 | 6 | – |
| O=S(=O)(NC[C@@H]1CCC[C@@]2(S(=O)(=O)c3ccc(C(F)(F)F)cc3)c3c(F)ccc(F)c3OC[C@@H]12)C1CC1 | 19.7 | 6.3 | 17.5 | – |
| O=S(=O)(NC[C@@H]1CCC[C@@]2(S(=O)(=O)c3ccc(Cl)cc3)c3c(F)ccc(F)c3OC[C@@H]12)C1CCCCC1 | 55 | 20 | 60 | – |
| CCCCS(=O)(=O)NC[C@@H]1CCC[C@@]2(S(=O)(=O)c3ccc(Cl)cc3)c3c(F)ccc(F)c3OC[C@@H]12 | 13 | 13 | 29 | – |
| CCS(=O)(=O)NC[C@@H]1CCC[C@@]2(S(=O)(=O)c3ccc(Cl)cc3)c3c(F)ccc(F)c3OC[C@@H]12 | 1.6 | 2 | 4 | – |
| O=S(=O)(NC[C@@H]1CCC[C@@]2(S(=O)(=O)c3ccc(Cl)cc3)c3c(F)ccc(F)c3OC[C@@H]12)c1c(F)cccc1F | 13 | 17 | 32 | – |
